697 NFkB inh: inhibitors of the PMA/ionomycin-induced NF-kB reporter in 697 B cells; 697 B-cell NF-kB luciferase reporter, 16 h; inhibition, % at 4 µM; hit rate 0.33% among 330,000; AID 435022; in the data active = inhibition above about 35%
GASC-1 inh: blocks human GASC-1 demethylase activity | Q9H3R0 | GST-JMJD2C(1-420) H3K9me3 demethylation, DELFIA europium | inhibition, % at 2.35 µM | hit rate 0.069% among 330,000 | AID 2099;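 active = more than half of a compound's replicate wells show inhibition beyond 50%, single wells judged on their own value; inconclusive = some, but no more than half, of replicates pass 50% inhibition; inactive = no replicate passes 50% inhibition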;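 note: signal counts dimethyl H3K9 product captured on neutravidin plate; 0% = median of DMSO wells and 100% = 0.3 times that DMSO median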
Jurkat NFkB inh: inhibitors of the PMA/ionomycin-induced NF-kB reporter in Jurkat cells | PMA/ionomycin-induced NF-kB luciferase reporter, luminescence | inhibition, % at 4 µM | hit rate 0.53% among 330,000 | AID 435003; in the data active = inhibition above about 50%
NR2E3 ag-1: activates human photoreceptor nuclear receptor NR2E3. Q9Y5X4. GST-NR2E3/biotin-RetCOR TR-FRET, 1536-well. inhibition of corepressor binding, % at 4.78 µM. hit rate 0.12% among 320,000;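 active = percent inhibition above the cutoff of mean plus 3 SD of all tested compounds, set per screening campaign, cut at about 20% in these data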;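 note: 0% = DMSO wells and 100% = biotin wells as full block of FRET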
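Material: NR2E3–RetCOR corepressor complex / Amount: 1.35 nM GST-NR2E3 / Medium: Tris pH 7.5 / Compound: single nominal compound dose of 4.8 µM / Incubation: 5 h at 4 °C / Technique: TR-FRET, Eu(K)-anti-GST donor, streptavidin-D2 acceptor, ex 340, em 617/671 nm / Read-out basis: percent loss of FRET ratio relative to control wells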
NR2E3 ag-2: human photoreceptor-specific nuclear receptor agonism. Q9Y5X4. CHO-S Gal4-NCOR/VP16-NR2E3 two-hybrid, luciferase. inhibition of corepressor binding, % at 3.98 µM. hit rate 0.35% among 360,000. AID 602229;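 active = inhibition above the mean of all tested compounds plus 3 SD, cut at about 70% in these data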;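 note: 0% = DMSO with NR2E3 transfected cells and 100% = cells lacking NR2E3 construct; higher means lower luciferase signal from less NR2E3 corepressor binding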
GalR3 antag: antagonists of human GalR3; AID 651719; hit rate 0.44% among 360,000; inhibition, % at 3 µM; O60755; HEK293 GalR3-CNG cAMP membrane potential fluorescence; galR3 body fused to GalR1 C-terminus;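 active = inhibition above the screen-wide average plus 3 SD, cut at about 13% in these data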;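 note: forskolin and galanin both at EC90 stimulate the cells; cAMP rise reported by CNG channel membrane potential dye signal; 0% = forskolin plus galanin with DMSO and 100% = forskolin alone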
Target sequence (O60755 1-299 limits assumed): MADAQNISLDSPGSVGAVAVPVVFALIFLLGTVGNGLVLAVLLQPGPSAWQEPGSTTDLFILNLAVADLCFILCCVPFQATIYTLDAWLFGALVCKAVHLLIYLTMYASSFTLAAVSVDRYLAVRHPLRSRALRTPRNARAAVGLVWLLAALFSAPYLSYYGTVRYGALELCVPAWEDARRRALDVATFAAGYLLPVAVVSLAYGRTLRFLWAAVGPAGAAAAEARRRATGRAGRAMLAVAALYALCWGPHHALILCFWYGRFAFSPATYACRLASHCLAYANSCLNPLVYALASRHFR
697 NFkB conf: inhibitors of the PMA/ionomycin-induced NF-kB reporter in 697 B cells, retest | inhibition, % at 4 µM | 697 B-cell NF-kB luciferase, 16 h | shares compounds with 697 NFkB inh | hit rate 35% among 2,000; in the data active = inhibition mostly above about 28%, no sharp cut-off; inactive = mostly below about 22%
An asterisk follows results filed as active; i = inactive; ? = inconclusive; nt = not tested or not shown. The list is not random: actives were taken first. Their share in the collection is about 1.5%.

SMILES	697 NFkB inh	GASC-1 inh	Jurkat NFkB inh	NR2E3 ag-1	NR2E3 ag-2	GalR3 antag	697 NFkB conf
O=C(O)c1ccc(COCC(F)(F)C(F)F)o1	9	26	4	3	-34	11	nt
Cc1ccccc1Cn1cc(NC(=O)c2cc(-c3ccco3)on2)cn1	38*	?	-26	1	2	-3	10
Cc1ccc(SCC(=O)OCC(=O)NC2(C#N)CCCCC2)cc1	6	-5	12	nt	-21	-1	nt
Cn1cc(CNC(=O)c2cc(COc3ccc4c(c3)CCCC4)on2)cn1	-28	-15	3	3	6	-2	nt
COC(=O)[C@]12C[C@H](CC(=O)NCC34CC5CC(CC(C5)C3)C4)C(=O)N(Cc3ccc4c(c3)OCO4)C1=C[C@H](COCc1ccccc1)O[C@@H]2C	nt	nt	nt	nt	nt	-5	nt
O=C(OCc1ccccc1)N1CCC2CC1c1ccc(N3CCNCC3)cc12 (configuration not stated)	nt	nt	nt	nt	-59	-8	nt
O=C(O)CSc1ncnc2c1oc1ccccc12	21	5	-5	4	7	-1	nt
CCSC1=C(C#N)C(c2ccc(Cl)cc2)C2=C(CCCC2=O)N1 (configuration not stated)	35*	0	4	-1	-5	-5	13
Cc1ccc(C(=O)CSc2nnc(COc3cc(C)cc(C)c3)o2)cc1	36*	1	6	-1	-35	-3	55*
CC(C)C(=O)Nc1cccc(-c2nc3ccccc3o2)c1	-16	-2	-9	1	-108	-1	nt
CCO[C@@H]1OC(C(=O)NCc2ccccc2)=C[C@H](C2CCCCC2)[C@H]1CCCO	8	-7	1	1	33	-7	nt
O=C(N/N=C\c1ccc(F)cc1)c1ccc(Cn2cc(Br)c([N+](=O)[O-])n2)o1	37*	-2	6	-3	-27	-2	15
Cc1cccc(NC(=O)CCS(=O)(=O)c2cc3c(cc2Cl)NC(=O)CO3)c1	17	-2	7	-2	-3	2	nt
CCN(CC)c1ccc2nc3c4ccccc4c(=O)cc-3oc2c1	-195	0	-135	nt	nt	-17	nt
Fc1cccc(C2NN=C(c3ccccc3)S2)c1 (configuration not stated)	-300	-2	-140	1	-97	-5	-218
N#Cc1ccsc1NC(=O)C1CC(=O)N(Cc2ccccc2)C1 (configuration not stated)	16	9	13	-1	5	-4	nt
COc1ccccc1N(CC(=O)NC(C)(C)C)S(=O)(=O)c1cccs1	1	3	0	-2	-7	-3	nt
CCc1cccc(NC(=O)c2ccc(CNc3c(N4CCCC4)c(=O)c3=O)cc2)c1	42*	6	20	-1	6	-3	33*
Cc1cnc(C=NNC(N)=S)c2cccc(N)c12	nt	nt	nt	nt	19	-6	nt
COCCCN1C(=O)c2[nH]nc(-c3cc(C)cc(C)c3O)c2C1c1ccc(O)c(OC)c1 (configuration not stated)	8	-9	1	-1	5	2	nt
CC1(C)CC(=O)C2=C(C1)c1c(ccc3ccccc13)NC2c1ccc(C(=O)O)cc1 (configuration not stated)	-26	-7	-20	3	-10	-10	nt
Cc1ccc(Nc2nnc(SCC(=O)Nc3cccnc3Cl)s2)cc1C	-35	1	-15	-2	-32	1	nt
CCOc1ccc(NC(=O)CCCOc2cc(=O)n(C)c3ccccc23)cc1	32	-2	-3	2	-4	-3	nt
O=C(CCCN1C(=O)/C(=C/c2ccccc2Cl)SC1=S)NNC(=O)c1ccccc1Cl	69*	-5	13	-1	-7	-6	65*
CCOc1cc(/C=C2\N=C(SC(C)C(N)=O)N(c3ccc(OC(F)F)cc3)C2=O)ccc1O (configuration not stated)	41*	1	0	0	8	-4	18
SMILES	697 NFkB inh	GASC-1 inh	Jurkat NFkB inh	NR2E3 ag-1	NR2E3 ag-2	GalR3 antag	697 NFkB conf
N#CCCN1CCN(C2=NC(=O)/C(=C\c3cccs3)S2)CC1	6	0	-8	-4	7	-10	nt
COc1ccc(C(=O)Nc2nc3ccccc3s2)cc1	-373	-12	-140	4	-144	-6	-419
NC(=O)CCCn1c(C(=O)c2cc(Cl)c(N)c(Cl)c2)c2ccc([N+](=O)[O-])cc2[n+]1[O-]	-314	-6	25	3	2	-5	-335
Cc1ccc(C(=O)CSc2nnc(COc3ccccc3)o2)cc1	54*	-40	6	-1	-52	3	40*
FC(F)(F)c1cc(-c2ccco2)nc(-n2cnc3ccccc32)n1	-5	i	-8	-2	-1	-5	nt
O=c1c2ccccc2oc2ccc(-c3ccc4cc[nH]c4c3)cc12	-498	-20	-3	nt	-119	nt	i
CC1CCN(S(=O)(=O)c2ccc(NC(=O)CCN3C(=O)C4CC=CCC4C3=O)cc2)CC1 (configuration not stated)	10	nt	1	3	-9	-5	nt
Cc1ccc2nc(NC(=O)c3ccco3)sc2c1	-250	14	-52	-10	-45	-9	-271
Cc1oc(-c2ccccc2Cl)nc1CSCC(=O)N1CCCC1	i	36	-32	1	-1	-4	i
CCOc1ccc(Br)cc1CC(=O)O	18	-4	1	3	21	1	nt
COC(=O)[C@]1(C)N[C@H](CN(C)S(=O)(=O)c2ccc(F)cc2)[C@@H]2C(=O)N(C)C(=O)[C@@H]21	-5	35	-6	nt	nt	1	nt
NC(CCc1ccccc1)c1csc(Nc2nncc3ccccc23)n1 (configuration not stated)	nt	nt	nt	nt	-3	-4	nt
Cc1cc2sc(NC(=O)c3ccco3)nc2cc1Cl	-360	-1	-127	0	-108	-2	-284
COc1ccc(N(C)C(=O)Nc2ccc3nsnc3c2)cc1	nt	10	nt	nt	4	0	nt
COCC(=O)N1C[C@H]2CON(C)[C@H]2C[C@H]1c1ccc(N2CCCCC2)cc1	nt	nt	nt	nt	-19	-5	nt
C=C(C(=O)c1ccccc1)C(C)CC(=O)c1ccccc1 (configuration not stated)	-10	5	13	0	-2	-2	nt
CC(C)COc1cccc(-c2cc(C(=O)N/N=C/c3ccncc3)c3ccccc3n2)c1	i	1	8	nt	-2	-1	i
C[C@H](c1ccccc1)N1C[C@@H](COCc2ccccc2)Oc2cccc(N3CCCC3)c2S1(=O)=O	nt	nt	nt	nt	nt	-6	nt
NC(=O)c1ncc(C(F)(F)F)cc1Oc1cccnc1	14	13	4	-4	12	-2	nt
O=S(=O)(NCc1ccc(F)cc1)c1ccc(-c2cnc(C3CC3)o2)cc1	-19	-39	12	4	26	-2	nt

Screening results deposited in PubChem BioAssay by several laboratories.
